Reference: ChEMBL document CHEMBL4665637, “Inhibition of diverse opportunistic viruses by structurally optimized retrograde trafficking inhibitors” (Bioorg Med Chem, 2019)
Calls of active or inactive are those of the source. The calls are words filed in the database; no cut-off is given here.

Experiments:
Human betaherpesvirus 5 [1] = experiment: Antiviral activity against HCMV TB40/E infected in human NHDF cells assessed as reduction in infectious virus titer compound added 2 hpi and measured after 96 hpi by inverted microscopic analysis; conditions: Human betaherpesvirus 5, TB40/E
[2] = Cytotoxicity in mouse BALB/3T3 clone A31 cells assessed as cell viability at 10 uM incubated for 96 hrs by XTT Assay; format: cell-based; conditions: balb/3t3 clone a31, 96 h
Summary of the method: (§1)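 Cells in 96-well plates exposed to DMSO or compound at 100 nM or 10 µM for 96 h. Medium then replaced with fresh medium. XTT read as absorbance after 2 h at 37°C with activating reagent; CellTiter-Glo (ATP) read as luminescence. Average of three independent experiments.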

NHDF [3] = experiment: Inhibition of retrograde transport in NHDF cells assessed as displacement of STX5 from golgi apparatus at 10 uM by immunofluorescence analysis; format: functional, cell-based; conditions: Homo sapiens
Summary of the method: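 HDFs exposed to 10 µM compound or DMSO vehicle, fixed in 2% paraformaldehyde for 15 min at room temperature. Blocked in PBS with 10% human serum, 0.5% Tween-20 and 5% glycine, permeabilized with 0.1% Triton X-100. Stained for STX5 and for the Golgi marker p115, DAPI mounting, imaged by confocal microscopy.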

BALB/3T3 clone A31 [4] = experiment: Antiviral activity against mouse polyomavirus A2 strain infected in BALB.3T3 clone A31 cells assessed as viral RNA at 1 to 10 uM measured after 24 hpi by RT-PCR analysis; format: functional, cell-based; conditions: Murine polyomavirus
Summary of the method: (§2)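 A31 cells in 10% FBS DMEM infected with MuPyV A2 at MOI 1 for 1.5 h at 37°C. Cells washed twice, then exposed to compound (100 nM, 1.0 µM or 10 µM) for 24 h. Total RNA extracted and 2 µg converted to cDNA. LT mRNA measured by qPCR, normalized to TBP and to untreated cells. Two independent experiments, n=4 per condition, mean ± SD, 2-way ANOVA.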

Vero [5] = experiment: Cytotoxicity in African green monkey VERO cells assessed as cell viability at 100 nM incubated for 96 hrs by CellTiter-Glo Luminescent assay; format: cell-based; conditions: chlorocebus sabaeus, 0.1 µM
Summary of the method: as §1

Human betaherpesvirus 5 [6] = experiment: Antiviral activity against HCMV infected in human ARPE-19 cells at 7.5 uM measured after 6 days post infection; format: functional, cell-based
Summary of the method: (§3)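 ARPE-19 cells infected with GFP-expressing HCMV and treated with compound at 7.5 µM. Images taken 3 and 6 days post infection, and area of infection calculated from GFP signal. Average of 3 distinct experiments.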

ARPE-19 [7] = experiment: Cytotoxicity in human ARPE-19 cells assessed as cell viability at 10 uM incubated for 96 hrs by XTT Assay; format: cell-based; conditions: arpe-19, 96 h
Summary of the method: as §1

ARPE-19 [8] = experiment: Cytotoxicity in human ARPE-19 cells assessed as cell viability at 100 nM incubated for 96 hrs by CellTiter-Glo Luminescent assay; format: cell-based; conditions: arpe-19, 96 h, 0.1 µM
Summary of the method: as §1

BALB/3T3 clone A31 [9] = experiment: Antiviral activity against mouse polyomavirus A2 strain infected in BALB.3T3 clone A31 cells assessed as viral RNA at 100 nM measured after 24 hpi by RT-PCR analysis; format: functional, cell-based; conditions: Murine polyomavirus
Summary of the method: as §2

[10] = Cytotoxicity in mouse BALB/3T3 clone A31 cells assessed as cell viability at 100 nM incubated for 96 hrs by XTT Assay; format: cell-based; conditions: balb/3t3 clone a31, 96 h, 0.1 µM
Summary of the method: as §1

ARPE-19 [11] = experiment: Cytotoxicity in human ARPE-19 cells assessed as cell viability at 100 nM incubated for 96 hrs by XTT Assay; format: cell-based; conditions: arpe-19, 96 h, 0.1 µM
Summary of the method: as §1

Human betaherpesvirus 5 [12] = experiment: Antiviral activity against HCMV infected in human ARPE-19 cells at 7.5 uM measured after 3 days post infection; format: functional, cell-based
Summary of the method: as §3

Human betaherpesvirus 5 [13] = experiment: Antiviral activity against HCMV TB40/E infected in human assessed as reduction in infectious virus titer at 10 uM compound added 2 hpi and measured after 96 hpi by inverted microscopic analysis
Vero [14] = experiment: Cytotoxicity in African green monkey VERO cells assessed as cell viability at 100 nM incubated for 96 hrs by XTT Assay; format: cell-based; conditions: chlorocebus sabaeus, 0.1 µM
Summary of the method: as §1

NHDF [15] = experiment: Cytotoxicity in human NHDF cells assessed as cell viability at 100 nM incubated for 96 hrs by CellTiter-Glo Luminescent assay; format: cell-based; conditions: 0.1 µM
Summary of the method: as §1

[16] = Cytotoxicity in mouse BALB/3T3 clone A31 cells assessed as cell viability at 100 nM incubated for 96 hrs by CellTiter-Glo Luminescent assay; format: cell-based; conditions: balb/3t3 clone a31, 96 h, 0.1 µM
Summary of the method: as §1

Vero [17] = experiment: Cytotoxicity in African green monkey VERO cells assessed as cell viability at 10 uM incubated for 96 hrs by CellTiter-Glo Luminescent assay; format: cell-based; conditions: chlorocebus sabaeus, dose […]
Summary of the method: as §1

NHDF [18] = experiment: Cytotoxicity in human NHDF cells assessed as cell viability at 10 uM incubated for 96 hrs by CellTiter-Glo Luminescent assay; format: cell-based
Summary of the method: as §1

NHDF [19] = experiment: Cytotoxicity in human NHDF cells assessed as cell viability at 10 uM incubated for 96 hrs by XTT Assay; format: cell-based
Summary of the method: as §1

[20] = Cytotoxicity in mouse BALB/3T3 clone A31 cells assessed as cell viability at 10 uM incubated for 96 hrs by CellTiter-Glo Luminescent assay; format: cell-based; conditions: balb/3t3 clone a31, 96 h
Summary of the method: as §1

Vero [21] = experiment: Cytotoxicity in African green monkey VERO cells assessed as cell viability at 10 uM incubated for 96 hrs by XTT Assay; format: cell-based; conditions: chlorocebus sabaeus
Summary of the method: as §1

NHDF [22] = experiment: Cytotoxicity in human NHDF cells assessed as cell viability at 100 nM incubated for 96 hrs by XTT Assay; format: cell-based; conditions: 0.1 µM
Summary of the method: as §1

ARPE-19 [23] = experiment: Cytotoxicity in human ARPE-19 cells assessed as cell viability at 10 uM incubated for 96 hrs by CellTiter-Glo Luminescent assay; format: cell-based; conditions: arpe-19, 96 h
Summary of the method: as §1

BALB/3T3 clone A31 [24] = experiment: Antiviral activity against mouse polyomavirus A2 strain infected in BALB.3T3 clone A31 cells assessed as viral RNA at 100 nM to 10 uM measured after 24 hpi by RT-PCR analysis; format: functional, cell-based; conditions: Murine polyomavirus, dose microM 0.1-10
Summary of the method: as §2

Compound	IC50 (Human betaherpesvirus 5 [1]) [nM]	Activity [2]	STX5 displacement from Golgi (active/inactive call) (NHDF [3])	Activity (Vero [5])	Activity (Human betaherpesvirus 5 [6])	Activity (ARPE-19 [7])	Activity (ARPE-19 [8])	Activity [10]	Activity (ARPE-19 [11])	Activity (Human betaherpesvirus 5 [12])	Activity (Human betaherpesvirus 5 [13])	Activity (Vero [14])	Activity (NHDF [15])	Activity [16]	Activity (Vero [17])	Activity (NHDF [18])	Activity (NHDF [19])	Activity [20]	Activity (NHDF [22])	Activity (ARPE-19 [23])	also measured
Cc1nc(-c2ccc(C3N(C)c4ccc(F)cc4C(=O)N3c3ccccc3)s2)cs1 (stereo not drawn)	25																				
Cc1nc(-c2ccc(C3Nc4ccc(C#N)cc4C(=O)N3c3ccccc3)s2)cs1 (stereo not drawn)	96.3	Toxic	Active	Non-Toxic	Active	Toxic	Non-Toxic	Non-Toxic	Non-Toxic	Active	Active	Non-Toxic	Non-Toxic	Non-Toxic	Toxic	Toxic	Toxic	Toxic	Non-Toxic	Toxic	Activity (BALB/3T3 clone A31 [4]): Active; Activity (BALB/3T3 clone A31 [9]): inactive; Activity (Vero [21]): Toxic
Cc1nc(-c2ccc(C3N(C)c4ccc(C#N)cc4C(=O)N3c3ccccc3)s2)cs1 (stereo not drawn)	34.1		Active	Non-Toxic	Active		Non-Toxic	Non-Toxic	Non-Toxic	Active	Active	Non-Toxic	Non-Toxic	Non-Toxic	Toxic	Toxic		Toxic	Non-Toxic	Toxic	Activity (BALB/3T3 clone A31 [24]): Active
Cc1nc(-c2ccc(C3N(C)c4ccccc4C(=O)N3c3ccccc3)s2)cs1 (stereo not drawn)	386																				
Cc1nc(-c2ccc(C3N(C)c4ccc([N+](=O)[O-])cc4C(=O)N3c3ccccc3)s2)cs1 (stereo not drawn)	21.3	Toxic	Active	Non-Toxic	Active	Toxic	Non-Toxic	Non-Toxic	Non-Toxic	Active	Active	Non-Toxic	Non-Toxic	Non-Toxic	Toxic	Toxic	Toxic	Toxic	Non-Toxic	Toxic	Activity (BALB/3T3 clone A31 [24]): Active; Activity (Vero [21]): Toxic
Cc1nc(-c2ccc(C3Nc4ccc([N+](=O)[O-])cc4C(=O)N3c3ccccc3)s2)cs1 (stereo not drawn)	90.5	Toxic	Active	Non-Toxic	Active	Toxic	Non-Toxic	Non-Toxic	Non-Toxic	Active	Active	Non-Toxic	Non-Toxic	Non-Toxic	Toxic	Toxic	Toxic	Toxic	Non-Toxic	Toxic	Activity (BALB/3T3 clone A31 [4]): Active; Activity (BALB/3T3 clone A31 [9]): inactive; Activity (Vero [21]): Toxic
